Our source for the Activity, GI50 and IC50 values is ChEMBL document CHEMBL1142438, “Pivaloyloxymethyl-modified isoprenoid bisphosphonates display enhanced inhibition of cellular geranylgeranylation” (Bioorg Med Chem, 2008).

Experiment [1] deals with K562. The experiment can be described thus: Inhibition of Rap1a protein modification in human K562 cells by Western blot relative to lovastatin. The class given is functional. In short, it runs like this:
(§1)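 K562 cells in suspension culture (5 × 10^6 cells/5 ml, fresh medium) exposed 24 h to 1, 2.5, 5, 10, 25 or 50 µM compound. Protein quantified by BCA, resolved on 12% SDS gel, transferred to PVDF, probed for Rap1a with primary then secondary antibody (45 min each), ECL detection.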

Experiment [2] has as its system K562. Kind of experiment: Inhibition of Rap1a protein geranylgernaylation modification in human K562 cells upto 10 uM by Western blot. It is filed as functional, cell-based. In a few lines: as §1
(In general: Immunoblotting shows a protein as a band on a membrane.)

Experiment [3] has as its system K562. The experiment can be described thus: Growth inhibition of human K562 cells after 24 hrs. The class given is functional. The conditions noted are these: K562, 24 h. In a few lines:
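K562 leukaemia cells (ATCC, grown per ATCC protocol), asynchronous suspension cultures at 5 × 10^6 cells/5 ml in fresh medium, exposed to compound for 24 h. Growth followed by 3H-thymidine incorporation. GI50 taken from quadruplicate dose–response curves.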

The test system of experiment [4] is K562. Kind of experiment: Inhibition of Rap1a protein modification in human K562 cells at 50 uM by Western blot. The class given is functional, cell-based. In short, it runs like this:
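K562 leukemia suspension cultures (5 × 10^6 cells/5 ml, fresh medium) incubated 24 h with compound, tested over 1, 2.5, 5, 10, 25 and 50 µM. Protein quantified by BCA; lysates run on 12% gel, transferred to PVDF, probed sequentially with primary and secondary antibodies (45 min each) for Rap1a, detected by ECL chemiluminescence.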

In experiment [5] the target is T1, Geranylgeranyl pyrophosphate synthase (Homo sapiens) (UniProt O95749).
T1 sequence (whole entry): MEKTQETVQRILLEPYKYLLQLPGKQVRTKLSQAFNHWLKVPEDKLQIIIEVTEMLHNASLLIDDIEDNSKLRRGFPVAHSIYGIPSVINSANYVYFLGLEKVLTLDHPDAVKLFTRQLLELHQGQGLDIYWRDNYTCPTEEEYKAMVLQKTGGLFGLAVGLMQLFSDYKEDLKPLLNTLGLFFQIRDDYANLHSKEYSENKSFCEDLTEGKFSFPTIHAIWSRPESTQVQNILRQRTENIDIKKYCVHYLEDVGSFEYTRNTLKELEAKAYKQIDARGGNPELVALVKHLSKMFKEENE
The experiment can be described thus: Inhibition of human recombinant GGDPS expressed in BL21 gold bacteria at 10 uM relative to control. Details: scale not given: the % may be the effect or the level left. In a few lines: (§2)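 GST-tagged recombinant human GGDPS expressed in BL21 gold E. coli (IPTG induction), glutathione-affinity purified. Reaction: 20 µM FPP, 40 µM [14C]IPP in 50 mM imidazole pH 7.5, 0.5 mM MgCl2, 0.5 mM ZnCl2. 10-min inhibitor preincubation, substrates added together, 1 h at 37 °C. [14C]GGPP extracted into butanol and counted by scintillation; activity as % of control, n = 3.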

For experiment [6], the target named is T2, Farnesyl pyrophosphate synthase (Homo sapiens) (UniProt P14324).
T2 sequence (whole entry): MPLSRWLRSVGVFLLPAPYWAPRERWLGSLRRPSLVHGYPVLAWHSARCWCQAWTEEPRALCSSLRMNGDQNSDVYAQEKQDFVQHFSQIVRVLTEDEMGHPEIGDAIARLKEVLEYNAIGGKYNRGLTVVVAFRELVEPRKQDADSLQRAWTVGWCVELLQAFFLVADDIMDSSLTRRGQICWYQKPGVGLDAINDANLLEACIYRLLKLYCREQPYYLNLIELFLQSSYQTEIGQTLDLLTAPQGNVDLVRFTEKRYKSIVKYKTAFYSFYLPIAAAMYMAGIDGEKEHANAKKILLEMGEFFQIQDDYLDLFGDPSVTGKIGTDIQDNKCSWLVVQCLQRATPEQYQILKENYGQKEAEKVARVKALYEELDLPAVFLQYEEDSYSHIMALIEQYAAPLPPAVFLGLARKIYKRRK
The experiment can be described thus: Inhibition of human recombinant FDPS expressed in BL21 gold bacteria at 100 uM relative to control. Details: scale not given: the % may be the effect or the level left. In short, it runs like this:
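GST-tagged recombinant human FDPS expressed in BL21 gold E. coli (IPTG induction), glutathione-affinity purified. Reaction: 20 µM GPP, 40 µM [14C]IPP in 50 mM Tris pH 7.7, 10 mM NaF, 2 mM MgCl2, 1 mg/mL BSA. 10-min enzyme–inhibitor preincubation, substrates added, 1 h at 37 °C. Butanol-extracted product counted by scintillation; n = 3.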

For experiment [7], the target named is T1, Geranylgeranyl pyrophosphate synthase (Homo sapiens). The experiment can be described thus: Inhibition of human recombinant GGDPS expressed in BL21 gold bacteria at 100 uM relative to control. Details: scale not given: the % may be the effect or the level left. In a few lines:
as §2

In experiment [8] the target is T3, Farnesyl pyrophosphate synthase (Homo sapiens, UniProt P14324).
T3 sequence (P14324 whole entry): T2 sequence (whole entry)
The experiment can be described thus: Inhibition of human recombinant FDPS expressed in BL21 gold bacteria. In a few lines:
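GST-tagged recombinant human enzyme expressed in BL21 gold bacteria (IPTG induction), purified by affinity chromatography or glutathione agarose. Reaction: 20 µM GPP, 40 µM 14C IPP in 50 mM Tris pH 7.7, 10 mM NaF, 2 mM MgCl2, 1 mg/mL BSA. 10-min preincubation with inhibitor, substrates then added; 1 h at 37 °C. Products extracted with saturated butanol; 14C incorporation by scintillation counting; n = 3.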

Calls of active or inactive are those of the source. The rule behind the calls is not given here.

For the compound `CC(C)=CCC(CC=C(C)C)(P(=O)(OCOC(=O)C(C)(C)C)OCOC(=O)C(C)(C)C)P(=O)(OCOC(=O)C(C)(C)C)OCOC(=O)C(C)(C)C`, the Activity in the experiment with K562 [1] is 5 µM. The result in the experiment on K562 [2] was Active. Moreover, the GI50 – broadly, the concentration that inhibits growth by half – in the experiment on K562 [3] was 7.7 µM.
`CC(C)=CCC/C(C)=C\CC(P(=O)(O)O)P(=O)(O)O` registered an Activity in the experiment with K562 [1] of more than 50 µM. For the same compound, the result in the experiment on K562 [4] was inactive. In the experiment on K562 [3], this compound registered a 50% growth inhibitory concentration (GI50) of more than 100 µM.
Regarding `CC(C)=CCC(CC=C(C)C)(P(=O)(O)O)P(=O)(O)O`, the Activity with K562 [1] was more than 50 µM. Further, in the experiment on K562 [4], the outcome was inactive. Further, the GI50 in the experiment with K562 [3] was more than 100 µM.
For `CC(C)=CCC/C(C)=C\CC(CC=C(C)C)(P(=O)(OCOC(=O)C(C)(C)C)OCOC(=O)C(C)(C)C)P(=O)(OCOC(=O)C(C)(C)C)OCOC(=O)C(C)(C)C`, in the experiment with K562 [1], the Activity turned out to be 5 µM. In the experiment with K562 [2], the result was Active. In addition, the result in the experiment with K562 [4] was inactive. For the same compound, in the experiment with K562 [3], the concentration for 50% growth inhibition (GI50) was found to be 21 µM.
Take `CC(C)=CCC/C(C)=C\CC/C(C)=C/CC(P(=O)(OCOC(=O)C(C)(C)C)OCOC(=O)C(C)(C)C)P(=O)(OCOC(=O)C(C)(C)C)OCOC(=O)C(C)(C)C`: the Activity in the experiment with K562 [1] was found to be 10 µM. Besides, in the experiment with K562 [3], halving of growth (GI50) required 2.7 µM.
Take `CC(C)=CCC/C(C)=C/CC(CC=C(C)C)(P(=O)(O)O)P(=O)(O)O`: the results for the Activity (in the experiment with K562 [1]; in experiment [5]) were 25 µM and 38%, respectively. The GI50 in the experiment on K562 [3] was more than 100 µM.
`CC(C)=CCC/C(C)=C\CC/C(C)=C\CC(P(=O)(OCOC(=O)C(C)(C)C)OCOC(=O)C(C)(C)C)P(=O)(OCOC(=O)C(C)(C)C)OCOC(=O)C(C)(C)C` returned an Activity in the experiment on K562 [1] of more than 50 µM. This compound gave a GI50 in the experiment on K562 [3] of 2.9 µM.
Take `CC(C)=CCC/C(C)=C/CC/C(C)=C/CC(P(=O)(OCOC(=O)C(C)(C)C)OCOC(=O)C(C)(C)C)P(=O)(OCOC(=O)C(C)(C)C)OCOC(=O)C(C)(C)C`: the Activity in the experiment with K562 [1] was 10 µM; in experiment [5] it was 96%. It took 7.9 µM to inhibit growth in the experiment with K562 [3] by half (GI50).
As to `CC(C)=CCC/C(C)=C/CC(P(=O)(OCOC(=O)C(C)(C)C)OCOC(=O)C(C)(C)C)P(=O)(OCOC(=O)C(C)(C)C)OCOC(=O)C(C)(C)C`, the results for the Activity (with K562 [1]; in experiment [6]; in experiment [7]) were 10 µM, 99% and 100%, respectively. Further, in the experiment with K562 [4], the outcome was inactive. It took 8.1 µM to inhibit growth in the experiment on K562 [3] by half (GI50).
In turn, `CC(C)=CCC/C(C)=C/CC/C(C)=C\CC(P(=O)(OCOC(=O)C(C)(C)C)OCOC(=O)C(C)(C)C)P(=O)(OCOC(=O)C(C)(C)C)OCOC(=O)C(C)(C)C` returned an Activity in the experiment with K562 [1] of more than 50 µM. The GI50 with K562 [3] was 2 µM.
In the experiment with K562 [1], `CC(C)=CCC/C(C)=C\CC/C(C)=C/CC(P(=O)(O)O)P(=O)(O)O` displayed an Activity of 50 µM.
`CC(C)=CCC/C(C)=C/CC(P(=O)(O)O)P(=O)(O)O`: the IC50 (in general, the midpoint of a concentration-inhibition curve) in experiment [8] came out at 20 µM. The Activity with K562 [1] was more than 50 µM; in experiment [6] it was 11%; in experiment [7], 51%. Besides, the outcome in the experiment with K562 [4] was inactive. This compound displayed a GI50 with K562 [3] of more than 100 µM.
In the experiment with K562 [1], `CC(C)=CCC/C(C)=C\CC(C/C=C(\C)CCC=C(C)C)(P(=O)(O)O)P(=O)(O)O` came in with an Activity of 25 µM. In the experiment with K562 [3], this compound displayed a GI50 of more than 100 µM.
`CC(C)=CCC/C(C)=C\CC(P(=O)(OCOC(=O)C(C)(C)C)OCOC(=O)C(C)(C)C)P(=O)(OCOC(=O)C(C)(C)C)OCOC(=O)C(C)(C)C`: the Activity in the experiment on K562 [1] was more than 50 µM. Further, the outcome in the experiment on K562 [4] was inactive. It took 7 µM to inhibit growth in the experiment with K562 [3] by half (GI50).
Turning to `CC(C)=CCC/C(C)=C/CC/C(C)=C/CC(P(=O)(O)O)P(=O)(O)O`, the Activity with K562 [1] amounted to 10 µM; in experiment [5] it was 42%. For the same compound, in the experiment with K562 [3], the GI50 worked out at 90 µM.
In the experiment with K562 [1], `CC(C)=CCC/C(C)=C\CC(C/C=C(\C)CCC=C(C)C)(P(=O)(OCOC(=O)C(C)(C)C)OCOC(=O)C(C)(C)C)P(=O)(OCOC(=O)C(C)(C)C)OCOC(=O)C(C)(C)C` gave an Activity of 25 µM. Also, in the experiment with K562 [3], the GI50 is more than 100 µM.
For `CC(C)=CCC/C(C)=C\CC/C(C)=C\CC(P(=O)(O)O)P(=O)(O)O`, the Activity in the experiment on K562 [1] is more than 50 µM.
`CC(C)=CCC/C(C)=C\CC(C/C=C(/C)CCC=C(C)C)(P(=O)(O)O)P(=O)(O)O` showed an Activity in the experiment on K562 [1] of 25 µM. Besides, the GI50 in the experiment with K562 [3] is more than 100 µM.
Regarding `CC(C)=CCC/C(C)=C\CC(CC=C(C)C)(P(=O)(O)O)P(=O)(O)O`, the IC50 in experiment [8] was more than 100 µM. Also, the Activity in the experiment on K562 [1] amounted to 50 µM. Also, in the experiment with K562 [4], the result was inactive. Also, in the experiment on K562 [3], the GI50 is more than 100 µM.
In the experiment with K562 [1], `CC(C)=CCC/C(C)=C\CC(C/C=C(/C)CCC=C(C)C)(P(=O)(OCOC(=O)C(C)(C)C)OCOC(=O)C(C)(C)C)P(=O)(OCOC(=O)C(C)(C)C)OCOC(=O)C(C)(C)C` returned an Activity of 10 µM. The GI50 in the experiment with K562 [3] is more than 100 µM.
`CC(C)=CCC/C(C)=C/CC(CC=C(C)C)(P(=O)(OCOC(=O)C(C)(C)C)OCOC(=O)C(C)(C)C)P(=O)(OCOC(=O)C(C)(C)C)OCOC(=O)C(C)(C)C`: the values for the Activity (in the experiment on K562 [1]; in experiment [5]) were 1 µM and 101%, respectively. The result with K562 [4] was inactive. Further, growth in the experiment on K562 [3] was halved (GI50) at 5.2 µM.
As to `CC(C)=CCC/C(C)=C/CC(C/C=C(\C)CCC=C(C)C)(P(=O)(O)O)P(=O)(O)O` [DIGERANYL BISPHOSPHONATE], in the experiment on K562 [1], the Activity came to 25 µM. The GI50 in the experiment with K562 [3] is more than 100 µM.
In the experiment on K562 [1], `CC(C)=CCC/C(C)=C/CC/C(C)=C\CC(P(=O)(O)O)P(=O)(O)O` gave an Activity of more than 50 µM.
Take `CC(C)=CCC/C(C)=C/CC(C/C=C(\C)CCC=C(C)C)(P(=O)(OCOC(=O)C(C)(C)C)OCOC(=O)C(C)(C)C)P(=O)(OCOC(=O)C(C)(C)C)OCOC(=O)C(C)(C)C`: the Activity came out at 10 µM in the experiment on K562 [1] and 96% in experiment [5]. Besides, the GI50 in the experiment with K562 [3] was determined as 58 µM.
